Experimental data published in ChEMBL document CHEMBL5303300, “EUbOPEN Chemogenomics Library - Multiplex” (2023).
“And” between values parts separate entries of the source, which are not always exact repeats. Equal values may be shown once.

What was measured:
Format in all cases: toxicity, cell-based
HEK-293T = experiment: Multiplex assay against HEK293T; conditions: human, 10 µM, compound concentration 10 uM, number of replicates 2
In short: (§1)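 Compound was added to live cells that had been stained at seeding with Hoechst33342, BioTracker Green Microtubule Cytoskeleton Dye, MitoTracker Red and Annexin V Alexa Fluor 680, and imaging followed on a CQ1 microscope at 37°C and 5% CO2. CellPathfinder machine-learning gating divided cells into Hoechst high-intensity objects or normal cells, normal cells into healthy, pyknosed or fragmented nuclei, and pyknosed cells into mitotic or apoptotic. Tubulin, mitochondrial-mass and membrane-permeability phenotypes are per cents of healthy-nucleus cells.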

Fibroblast = experiment: Multiplex assay against human fibroblast; conditions: 10 µM, compound concentration 10 uM, number of replicates 2; in short: as §1
U2OS = experiment: Multiplex assay against U2OS; conditions: human, 10 µM, compound concentration 10 uM, number of replicates 2; in short: as §1

CNC(=O)c1nn(C)c2c1C(C)(C)Cc1cnc(Nc3ccc(N4CCN(C)CC4)cc3)nc1-2 [MILCICLIB]
Population Apoptotic (%) (HEK-293T; 12 h): 71% and 63% and 94% and 80%
Population Fragmented Nuclei (%) (HEK-293T; 12 h): 2% and 5% and 0%
Population Healthy Nuclei (%) (HEK-293T; 12 h): 86% and 83% and 89% and 90%
Population Hoechst High Intensity Objects (%) (HEK-293T; 12 h): 16% and 14% and 15% and 12%
Population Membrane Permeable-Phenotype (%) (HEK-293T; 12 h): 3% and 1% and 0% and 2%
Population Mitochondria Different-Phenotype (%) (HEK-293T; 12 h): 81% and 80% and 79% and 71%
Population Normal (%) (HEK-293T; 12 h): 83% and 85% and 84% and 87%
Population Pyknosed Nuclei (%) (HEK-293T; 12 h): 10% and 7% and 8%
Population Tubulin-Different-Phenotype (%) (HEK-293T; 12 h): 94% and 95% and 91%
Total Cell Count (HEK-293T; 12 h): 247 and 254 and 304 and 272
Population Apoptotic (%) (HEK-293T; 24 h): 73% and 83% and 95% and 70%
Population Fragmented Nuclei (%) (HEK-293T; 24 h): 3% and 4% and 1%
Population Healthy Nuclei (%) (HEK-293T; 24 h): 91% and 89% and 88% and 93%
Population Hoechst High Intensity Objects (%) (HEK-293T; 24 h): 16% and 15% and 14%
Population Membrane Permeable-Phenotype (%) (HEK-293T; 24 h): 2% and 0% and 1%
Population Mitochondria Different-Phenotype (%) (HEK-293T; 24 h): 86% and 85% and 82% and 78%
Population Normal (%) (HEK-293T; 24 h): 83% and 84% and 85%
Population Pyknosed Nuclei (%) (HEK-293T; 24 h): 5% and 6%
Population Tubulin-Different-Phenotype (%) (HEK-293T; 24 h): 93% and 92% and 90%
Total Cell Count (HEK-293T; 24 h): 355 and 365 and 395
Population Apoptotic (%) (HEK-293T; 48 h): 82% and 77% and 88% and 76%
Population Fragmented Nuclei (%) (HEK-293T; 48 h): 3% and 1%
Population Healthy Nuclei (%) (HEK-293T; 48 h): 90% and 88% and 93%
Population Hoechst High Intensity Objects (%) (HEK-293T; 48 h): 19% and 16% and 11% and 14%
Population Membrane Permeable-Phenotype (%) (HEK-293T; 48 h): 2% and 1% and 0%
Population Mitochondria Different-Phenotype (%) (HEK-293T; 48 h): 91% and 90% and 94% and 89%
Population Mitotic Cells (%) (HEK-293T; 48 h): 17% and 22% and 12% and 23%
Population Normal (%) (HEK-293T; 48 h): 80% and 83% and 88% and 85%
Population Pyknosed Nuclei (%) (HEK-293T; 48 h): 5% and 8% and 6% and 4%
Population Tubulin-Different-Phenotype (%) (HEK-293T; 48 h): 93% and 89% and 88%
Total Cell Count (HEK-293T; 48 h): 395 and 386 and 413 and 401
Population Apoptotic (%) (Fibroblast; 12 h): 44% and 41% and 38% and 43%
Population Fragmented Nuclei (%) (Fibroblast; 12 h): 8% and 14% and 10% and 12%
Population Healthy Nuclei (%) (Fibroblast; 12 h): 78% and 69% and 75% and 76%
Population Hoechst High Intensity Objects (%) (Fibroblast; 12 h): 0%
Population Membrane Permeable-Phenotype (%) (Fibroblast; 12 h): 10% and 5% and 9% and 11%
Population Mitochondria Different-Phenotype (%) (Fibroblast; 12 h): 6% and 10% and 4%
Population Mitotic Cells (%) (Fibroblast; 12 h): 56% and 58% and 61%
Population Normal (%) (Fibroblast; 12 h): 99% and 100%
Population Pyknosed Nuclei (%) (Fibroblast; 12 h): 12% and 16% and 13% and 10%
Population Tubulin-Different-Phenotype (%) (Fibroblast; 12 h): 77% and 75% and 67% and 55%
Total Cell Count (Fibroblast; 12 h): 202 and 150 and 248 and 210
Population Apoptotic (%) (Fibroblast; 24 h): 50% and 39% and 52%
Population Fragmented Nuclei (%) (Fibroblast; 24 h): 18% and 13% and 19%
Population Healthy Nuclei (%) (Fibroblast; 24 h): 71% and 74% and 70% and 73%
Population Hoechst High Intensity Objects (%) (Fibroblast; 24 h): 0%
Population Membrane Permeable-Phenotype (%) (Fibroblast; 24 h): 6% and 0% and 4% and 3%
Population Mitochondria Different-Phenotype (%) (Fibroblast; 24 h): 7% and 9% and 11% and 6%
Population Mitotic Cells (%) (Fibroblast; 24 h): 50% and 60% and 47%
Population Normal (%) (Fibroblast; 24 h): 99% and 100%
Population Pyknosed Nuclei (%) (Fibroblast; 24 h): 9% and 12% and 7%
Population Tubulin-Different-Phenotype (%) (Fibroblast; 24 h): 75% and 71% and 65% and 55%
Total Cell Count (Fibroblast; 24 h): 250 and 149 and 287 and 240
Population Apoptotic (%) (Fibroblast; 48 h): 60% and 63% and 72% and 73%
Population Fragmented Nuclei (%) (Fibroblast; 48 h): 16% and 21% and 20% and 22%
Population Healthy Nuclei (%) (Fibroblast; 48 h): 71% and 58% and 67% and 63%
Population Hoechst High Intensity Objects (%) (Fibroblast; 48 h): 0%
Population Membrane Permeable-Phenotype (%) (Fibroblast; 48 h): 7% and 6% and 3% and 2%
Population Mitochondria Different-Phenotype (%) (Fibroblast; 48 h): 11% and 9% and 13% and 6%
Population Mitotic Cells (%) (Fibroblast; 48 h): 40% and 36% and 27% and 26%
Population Normal (%) (Fibroblast; 48 h): 100%
Population Pyknosed Nuclei (%) (Fibroblast; 48 h): 12% and 20% and 13%
Population Tubulin-Different-Phenotype (%) (Fibroblast; 48 h): 66% and 57% and 56% and 48%
Total Cell Count (Fibroblast; 48 h): 241 and 162 and 294 and 249
Population Apoptotic (%) (U2OS; 12 h): 66% and 80% and 69% and 62%
Population Healthy Nuclei (%) (U2OS; 12 h): 67% [middle of 4 runs]
Population Hoechst High Intensity Objects (%) (U2OS; 12 h): 0%
Population Mitochondria Different-Phenotype (%) (U2OS; 12 h): 50% and 57% and 45% and 40%
Population Mitotic Cells (%) (U2OS; 12 h): 33% and 19% and 30% and 37%
Population Normal (%) (U2OS; 12 h): 100% and 99%
Population Pyknosed Nuclei (%) (U2OS; 12 h): 39% [middle of 4 runs]
Population Tubulin-Different-Phenotype (%) (U2OS; 12 h): 85% and 92% and 76% and 74%
Population Apoptotic (%) (U2OS; 24 h): 85% and 89% and 80%
Population Healthy Nuclei (%) (U2OS; 24 h): 50% [middle of 4 runs]
Population Hoechst High Intensity Objects (%) (U2OS; 24 h): 0%
Population Mitochondria Different-Phenotype (%) (U2OS; 24 h): 78% and 64% and 65% and 59%
Population Mitotic Cells (%) (U2OS; 24 h): 14% and 10% and 19%
Population Normal (%) (U2OS; 24 h): 100% and 99%
Population Pyknosed Nuclei (%) (U2OS; 24 h): 57% and 43% and 45% and 36%
Population Tubulin-Different-Phenotype (%) (U2OS; 24 h): 78% and 92% and 77% and 69%
Population Apoptotic (%) (U2OS; 48 h): 93% and 84% and 92% and 89%
Population Healthy Nuclei (%) (U2OS; 48 h): 26% [middle of 4 runs]
Population Hoechst High Intensity Objects (%) (U2OS; 48 h): 0% and 1%
Population Membrane Permeable-Phenotype (%) (U2OS; 48 h): 28% and 36% and 26%
Population Mitochondria Different-Phenotype (%) (U2OS; 48 h): 100% and 54% and 69%
Population Mitotic Cells (%) (U2OS; 48 h): 6% and 15% and 7% and 10%
Population Normal (%) (U2OS; 48 h): 100% and 98%
Population Pyknosed Nuclei (%) (U2OS; 48 h): 76% and 42% and 68% and 57%
Population Tubulin-Different-Phenotype (%) (U2OS; 48 h): 71% and 81% and 77%
